Results taken from BindingDB's records for doi:10.1021/jm00343a011 (1982).
pIC50: −log10 of the molar value.

Columns and labels:
[1] = molecular target: T1, Malate dehydrogenase, cytoplasmic (Sus scrofa, UniProt P11708); assay: Ability to inhibit cytoplasmic malate dehydrogenase
T1 sequence (P11708 whole entry): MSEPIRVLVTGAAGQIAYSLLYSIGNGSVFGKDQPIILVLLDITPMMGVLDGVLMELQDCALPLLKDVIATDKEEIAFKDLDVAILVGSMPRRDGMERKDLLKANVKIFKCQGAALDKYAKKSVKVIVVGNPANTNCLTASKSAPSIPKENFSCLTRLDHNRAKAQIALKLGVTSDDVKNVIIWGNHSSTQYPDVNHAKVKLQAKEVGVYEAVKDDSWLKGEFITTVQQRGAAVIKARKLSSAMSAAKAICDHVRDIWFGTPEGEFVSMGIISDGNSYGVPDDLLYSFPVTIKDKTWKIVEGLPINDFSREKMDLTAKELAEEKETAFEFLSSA
Method in brief: (§1)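 Pig heart enzyme (cytoplasmic or mitochondrial form), diluted in 0.05 M Tris pH 7.4 with 1% BSA to give 0.022–0.027 OD/min at 340 nm. Cuvette holds 0.05 M Tris pH 8.4, L-malate, NAD+ and Me2SO ± inhibitor. Equilibrated at 25 °C, then started with enzyme. Five inhibitor concentrations in triplicate; I50 from least-squares dose-response line.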

[2] = molecular target: T2, Malate dehydrogenase, mitochondrial (Sus scrofa, UniProt P00346); assay: Ability to inhibit mitochondrial malate dehydrogenase; method in brief: as §1
T2 sequence (P00346 whole entry): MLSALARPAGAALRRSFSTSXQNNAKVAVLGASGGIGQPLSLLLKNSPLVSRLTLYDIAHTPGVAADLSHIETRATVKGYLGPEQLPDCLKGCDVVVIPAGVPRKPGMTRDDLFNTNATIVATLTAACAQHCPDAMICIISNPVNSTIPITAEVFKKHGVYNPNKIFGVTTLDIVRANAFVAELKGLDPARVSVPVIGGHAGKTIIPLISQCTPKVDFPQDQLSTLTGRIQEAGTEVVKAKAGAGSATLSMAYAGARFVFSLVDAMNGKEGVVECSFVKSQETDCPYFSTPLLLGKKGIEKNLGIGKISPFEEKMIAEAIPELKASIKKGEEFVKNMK

Row | SMILES | pIC50 [1] | pIC50 [2]
1 | O=C(O)c1cnc2cc([N+](=O)[O-])ccc2c1O | 2.92 | 2.72
2 | O=C(O)c1cnc2cc(O)ccc2c1O | 3.02 | 3.31
3 | NC(=O)c1ccc2c(O)c(C(=O)O)cnc2c1 | 3.22 | 3.13
4 | CS(=O)(=O)c1ccc2c(O)c(C(=O)O)cnc2c1 | 3.36 | 3.18
5 | O=C(O)c1cnc2cc(S(=O)(=O)O)ccc2c1O | 2.51 | 2.67
6 | CC(=O)c1ccc2c(O)c(C(=O)O)cnc2c1 | 3.04 | 3.04
7 | NS(=O)(=O)c1ccc2c(O)c(C(=O)O)cnc2c1 | 3.16 | 3.02
8 | O=C(O)c1cnc2cc(Cl)ccc2c1O | 2.33 | 2.44
9 | O=C(O)c1cnc2cc(OCCOc3ccccc3)ccc2c1O |  | 4.22
10 | O=C(O)c1cnc2cc(F)ccc2c1O | 1.96 | 1.98
11 | CN(C)c1ccc2c(O)c(C(=O)O)cnc2c1 | 3.43 | 3.32
12 | O=C(O)c1ccc2c(O)c(C(=O)O)cnc2c1 | 2.89 | 2.97

Now those with a higher pIC50 [2], led by results:

Row | pIC50 [1] | pIC50 [2] | SMILES
13 | 4.09 | 5.61 | O=C(O)c1cnc2cc(OCCOc3ccc(Oc4ccccc4)cc3)ccc2c1O
14 | 4.14 | 5.66 | O=C(O)c1cnc2cc(OCCc3ccc4ccccc4c3)ccc2c1O
15 |  | 4.40 | O=C(O)c1cnc2cc(OCc3ccc(F)cc3)ccc2c1O
16 | 4.21 | 5.74 | O=C(O)c1cnc2cc(OCCc3ccc(Oc4ccccc4)cc3)ccc2c1O
17 |  | 5.17 | O=C(O)c1cnc2cc(OCc3ccc(Br)cc3)ccc2c1O
18 |  | 5.80 | O=C(O)c1cnc2cc(OCCOc3ccc4ccccc4c3)ccc2c1O
19 | 4.51 | 5.83 | O=C(O)c1cnc2cc(OCc3ccc(Oc4ccccc4)cc3)ccc2c1O
20 | 4.04 | 5.60 | O=C(O)c1cnc2cc(OCCc3ccc(Br)cc3)ccc2c1O
21 |  | 5.29 | O=C(O)c1cnc2cc(OCCOc3ccc(Br)cc3)ccc2c1O
22 |  | 5.32 | O=C(O)c1cnc2cc(OCc3ccc(Cl)c(Cl)c3)ccc2c1O
23 |  | 4.74 | O=C(O)c1cnc2cc(OCCOc3ccc(F)cc3)ccc2c1O
24 |  | 4.88 | O=C(O)c1cnc2cc(OCc3cccc4ccccc34)ccc2c1O
25 |  | 4.83 | O=C(O)c1cnc2cc(OCCc3ccc(F)cc3)ccc2c1O
26 |  | 5.32 | O=C(O)c1cnc2cc(OCc3c(Cl)c(Cl)c(Cl)c(Cl)c3Cl)ccc2c1O
27 |  | 4.49 | O=C(O)c1cnc2cc(OCc3ccccc3)ccc2c1O
28 |  | 5.39 | O=C(O)c1cnc2cc(OCc3ccc4ccccc4c3)ccc2c1O
29 | 3.81 | 4.42 | O=C(O)c1cnc2cc(OCCc3ccccc3)ccc2c1O
